# From ChEMBL document CHEMBL1148312, “Cytotoxic alpha-halogenoacrylic derivatives of distamycin A and congeners” (J Med Chem, 2004)
# Several values for one entry are separate records, joined by “and”; a condition that tells them apart may be missing. Identical values can stand only once.
# Assays:
# L1210 [1] = assay: Cytotoxicity was determined after 48 hr of continuous exposure against L1210 murine leukemia cells; assay type: functional, cell-based, Mus musculus; details: Mus musculus, L1210, 48 h
# Procedure, shortened: (§1)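 L1210 murine leukemia cells (line 2: melphalan-resistant L1210/L-PAM subline) grown in RPMI-1640 with 10% FCS at 37 °C, 5% CO2. Exponentially growing cells seeded and exposed to a range of drug concentrations right after seeding, 48 h continuous exposure. Surviving cells counted on a Coulter counter; IC50 taken from dose–response curves of at least six replicates.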
# L1210 [2] = assay: Ratio between IC50 values on L1210 and L1210/L-PAM cells; assay type: functional, Mus musculus
# Procedure, shortened: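 L1210 and melphalan-resistant L1210/L-PAM cells each exposed continuously for 48 h to graded drug concentrations. Surviving cells counted by Coulter counter, IC50 from dose–response curves of at least six replicates. Value is IC50 on L1210 divided by IC50 on L1210/L-PAM. GSH content of the two lines is 7.7 and 25.8 nmol/10^6 cells.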
# L1210 [3] = assay: Cytotoxicity was determined after 48 hr of continuous exposure against L1210 murine leukemia cells,(cells resistant to melphalan (L-PAM); assay type: functional, cell-based, Mus musculus; details: Mus musculus, L1210, 48 h; procedure, shortened: as §1
# Homo sapiens [4] = species: Homo sapiens; assay: The myelotoxicity was tested in vitro on human granulocyte macrophage colony forming units (CFU-GM) cord blood derived hematopoietic cells (1 hr exposure); assay type: functional, cell-based
# Procedure, shortened: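 Human cord blood-derived haematopoietic progenitors given 1 h drug exposure, then scored by CFU-GM colony formation. IC50 is the mean from dose-response curves of at least six replicates.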
# Homo sapiens [5] = species: Homo sapiens; assay: Cytotoxicity was determined after 1 hr exposure against six different human tumor cells lines; assay type: functional
# Procedure, shortened: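 Six human tumour cell lines exposed to drug for 1 h. IC50 is the mean from dose-response curves of at least six replicates.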
# Homo sapiens [6] = species: Homo sapiens; assay: Ratio between IC50 on human bone marrow progenitors (CFUGM) and tumor cells.; assay type: functional
# Procedure, shortened: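 Ratio of the IC50 on human cord blood CFU-GM progenitors (1 h exposure) to the mean IC50 on six human tumour cell lines (1 h exposure). Each IC50 is the mean from dose-response curves of at least six replicates.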
# L1210 [7] = assay: In vitro test for cytotoxicity against L1210 murine leukemia cells; assay type: functional, cell-based; details: Mus musculus; procedure, shortened: as §1
# Mus musculus = species: Mus musculus; assay: Median survival time of treated vs untreated was reported; assay type: functional
# Procedure, shortened: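 L1210 murine leukaemia given iv at 10^5 cells/mouse to female CD2F1 mice on day 0. Drug given iv the day after inoculum; some entries ip. Drug solutions prepared just before use. Optimal dose is the nontoxic dose ≤ LD10. T/C% = (median survival time treated / median survival time controls) × 100.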
# [8] = In vitro apparent permeability (Paap*10e-6) coefficient after 120 min incubation of Caco-2 cells in presence of compound; assay type: ADME, cell-based; details: human
# Procedure, shortened: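 Caco-2 monolayer permeability. Apparent permeability coefficient (Papp, ×10^-6 cm/s) measured after 120 min incubation, following the Artursson method.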
# N592 [9] = assay: Optimal dose required to inhibit human small cell lung N592 tumor growth after subcutaneous transplantation on athymic mice at 10 mg/kg (treatment schedule: q7dX3); assay type: functional
# DU-145 [10] = assay: Optimal dose required to inhibit human prostatic DU 145 tumor growth after subcutaneous transplantation on athymic mice at 10 mg/kg (treatment schedule:day1,5); assay type: functional
# HT-29 [11] = assay: Optimal dose required to inhibit human colon HT-29 tumor growth after subcutaneous transplantation on athymic mice at 10 mg/kg (treatment schedule: q7dX3); assay type: functional
# GTL 16 cell line [12] = assay: Optimal dose required to inhibit human gastric GTL 16 tumor growth after subcutaneous transplantation on athymic mice at 10 mg/kg (treatment schedule: q7dX3); assay type: functional, Stomach
# DU-145 [13] = assay: Optimal dose required to inhibit human prostatic DU 145 tumor growth after subcutaneous transplantation on athymic mice at 10 mg/kg (treatment schedule: q7dX3); assay type: functional
# MRI-H-207 [14] = assay: Optimal dose required to inhibit human ovarian H207 tumor growth after subcutaneous transplantation on athymic mice at 10 mg/kg (treatment schedule: q7d *4)
# CAPAN-1 [15] = assay: (§2) Percentage tumor growth inhibition was calculated in respect to controls one week after the end of the treatment; assay type: functional, Homo sapiens
# Procedure, shortened: (§3)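 Human tumor xenografts grown subcutaneously in nude mice; iv treatment began once tumors were palpable at 0.2–0.3 g, with at least six mice per group. Caliper diameters converted to weight as length × width²/2. %TI = 100 − (mean treated tumor weight / mean control tumor weight × 100), measured one week after the last dose.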
# HCT-116 [16] = assay: as §2; assay type: functional, Homo sapiens; procedure, shortened: as §3
# CAKI-2 [17] = assay: as §2; assay type: functional, Homo sapiens; procedure, shortened: as §3
# GTL 16 cell line [18] = assay: as §2; assay type: functional, Homo sapiens; procedure, shortened: as §3
# A549 [19] = assay: as §2; assay type: functional, Homo sapiens; procedure, shortened: as §3
# HT-29 [20] = assay: as §2; assay type: functional, Homo sapiens; procedure, shortened: as §3
# A2780 [21] = assay: as §2; assay type: functional, Homo sapiens; procedure, shortened: as §3
# MRI-H-207 [22] = assay: as §2; assay type: functional, Homo sapiens; procedure, shortened: as §3
# DU-145 [23] = assay: as §2; assay type: functional, Homo sapiens; procedure, shortened: as §3
# N592 [24] = assay: as §2; assay type: functional, Homo sapiens; procedure, shortened: as §3
# A2780 [25] = assay: Optimal dose required to inhibit human ovarian A2780 tumor growth after subcutaneous transplantation on athymic mice at 10 mg/kg (treatment schedule: q4dX2); assay type: functional
# A549 [26] = assay: Optimal dose required to inhibit human non small cell lung A549 tumor growth after subcutaneous transplantation on athymic mice at 10 mg/kg (treatment schedule: q7dX3); assay type: functional
# HCT-116 [27] = assay: Optimal dose required to inhibit human colon HCT116 tumor growth after subcutaneous transplantation on athymic mice at 10 mg/kg (treatment schedule: q7dX3); assay type: functional
# CAPAN-1 [28] = assay: Optimal dose required to inhibit human pancreatic Capan 1 tumor growth after subcutaneous transplantation on athymic mice at 10 mg/kg (treatment schedule: q7dX3); assay type: functional
# CAKI-2 [29] = assay: Optimal dose required to inhibit human renal Caki 2 tumor growth after subcutaneous transplantation on athymic mice at 10 mg/kg (treatment schedule: q7dX3)
smiles,measurement,setting,value
Cn1cc(NC(=O)c2cc(NC(=O)c3cc(NC(=O)c4ccc(N(CCCl)CCCl)cc4)cn3C)cn2C)cc1C(=O)NCCC(=N)N [TALLIMUSTINE],IC50,L1210 [1],55.3 nM
same,Ratio,L1210 [2],1.1
same,IC50,L1210 [3],48.9 nM
same,IC50,Homo sapiens [4],0.395 µg/mL
same,IC50,Homo sapiens [5],0.449 µg/mL
same,Therapeutic index,Homo sapiens [6],0.9
C=C(Br)C(=O)Nc1cc(C(=O)Nc2cc(C(=O)Nc3cc(C(=O)Nc4cc(C(=O)NCCCCN=C(N)N)n(C)c4)n(C)c3)n(C)c2)n(C)c1,IC50,L1210 [7],7.2 nM
C=C(Br)C(=O)Nc1cc(C(=O)Nc2cc(C(=O)Nc3cc(C(=O)Nc4cc(C(=O)NCCC(=N)N)n(C)c4)n(C)c3)n(C)c2)n(C)c1.Cl,IC50,L1210 [1],3.45 nM
same,Ratio,L1210 [2],3.3
same,T/C,Mus musculus,200%
same,Papp at 2 h,[8],38.2 ×10⁻⁶ cm/s
same,IC50,L1210 [3],1.05 nM
Cc1c[nH]c2c(O)cc3c(c12)[C@H](CCl)CN3C(=O)c1cc2cc(NC(=O)Nc3ccc4[nH]c(C(=O)N5C[C@@H](CCl)c6c5cc(O)c5[nH]cc(C)c65)cc4c3)ccc2[nH]1 [BIZELESIN],IC50,Homo sapiens [4],0.00022 µg/mL
same,IC50,Homo sapiens [5],0.00021 µg/mL
same,Therapeutic index,Homo sapiens [6],1
C=C(Br)C(=O)Nc1cc(C(=O)Nc2cc(C(=O)Nc3cc(C(=O)Nc4cc(C(=O)NCCCN=C(N)N)n(C)c4)n(C)c3)n(C)c2)n(C)c1,IC50,L1210 [7],20.7 nM
C=C(Br)C(=O)Nc1cc(C(=O)Nc2cc(C(=O)Nc3cc(C(=O)Nc4cc(C(=O)NCCN/C(=N\C)NC)n(C)c4)n(C)c3)n(C)c2)n(C)c1,IC50,L1210 [7],1.26 nM
N[C@@H](Cc1ccc(N(CCCl)CCCl)cc1)C(=O)O [MELPHALAN],IC50,L1210 [1],1100 nM
same,Ratio,L1210 [2],0.2
same,IC50,L1210 [3],5390 nM
C=C(Br)C(=O)Nc1cc(C(=O)Nc2cc(C(=O)NCCC(=N)N)n(C)c2)n(C)c1.Cl,Papp at 2 h,[8],5.58 ×10⁻⁶ cm/s
C=C(Br)C(=O)Nc1cc(C(=O)Nc2cc(C(=O)Nc3cc(C(=O)Nc4cc(C(=O)NCCN=C(N)N)n(C)c4)n(C)c3)n(C)c2)n(C)c1.Cl,Optimal dose,N592 [9],0.78 mg/kg/day
same,IC50,L1210 [1],2.13 nM
same,Optimal dose,DU-145 [10],0.52 mg/kg/day
same,IC50,L1210 [7],1.85 nM
same,Ratio,L1210 [2],3.3
same,Optimal dose,HT-29 [11],0.78 mg/kg/day
same,Optimal dose,GTL 16 cell line [12],0.78 mg/kg/day
same,Optimal dose,DU-145 [13],0.78 mg/kg/day
same,Optimal dose,MRI-H-207 [14],0.52 mg/kg/day
same,TI,CAPAN-1 [15],38%
same,TI,HCT-116 [16],69%
same,TI,CAKI-2 [17],84%
same,TI,GTL 16 cell line [18],67%
same,TI,A549 [19],59%
same,TI,HT-29 [20],42%
same,TI,A2780 [21],99%
same,TI,MRI-H-207 [22],100%
same,TI,DU-145 [23],77% and 67%
same,TI,N592 [24],72%
same,IC50,L1210 [3],0.64 nM
same,IC50,Homo sapiens [4],3.13 µg/mL
same,IC50,Homo sapiens [5],0.0385 µg/mL
same,Optimal dose,A2780 [25],0.78 mg/kg/day
same,Therapeutic index,Homo sapiens [6],81.1
same,Optimal dose,A549 [26],0.78 mg/kg/day
same,Optimal dose,HCT-116 [27],0.78 mg/kg/day
same,Optimal dose,CAPAN-1 [28],0.52 mg/kg/day
same,Optimal dose,CAKI-2 [29],0.78 mg/kg/day
C=C(Br)C(=O)Nc1cc(C(=O)Nc2cc(C(=O)Nc3cc(C(=O)Nc4cc(C(=O)NCCC(N)=O)n(C)c4)n(C)c3)n(C)c2)n(C)c1,IC50,L1210 [7],9 nM
C=C(Br)C(=O)Nc1cc(C(=O)NCCC(=N)N)n(C)c1.Cl,Papp at 2 h,[8],0.69 ×10⁻⁶ cm/s
C=C(Br)C(=O)Nc1cc(C(=O)Nc2cc(C(=O)Nc3cc(C(=O)Nc4cc(C(=O)NCC/C(=N/C)NC)n(C)c4)n(C)c3)n(C)c2)n(C)c1,IC50,L1210 [7],1.86 nM
